Results as given in ChEMBL document CHEMBL1126800, “Preparation of substituted N-phenyl-4-aryl-2-pyrimidinamines as mediator release inhibitors” (J Med Chem, 1993).

organism: Homo sapiens; experiment: In vitro inhibition of histamine release from human basophils; type: functional, organism-based; conditions: not given
Method in brief: (§1)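 Human basophils separated from leukocytes were incubated with test compound, then challenged with anti-IgE or antigen (Lichtenstein method). Histamine release was measured against controls and blanks. IC50 is the concentration lowering histamine release by 50%.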

| IC50 [µM] | Structure (SMILES) |
| --- | --- |
| 0.6 | c1cc(Nc2nccc(-c3ccncc3)n2)cc(-n2ccnc2)c1 |
| 2.9 | FC(F)(F)c1cccc(Nc2nccc(-c3ccccn3)n2)c1 |

same assay, conditions: Homo sapiens

| IC50 [µM] | Structure (SMILES) |
| --- | --- |
| > 3 | Cc1cn(-c2ccc(Nc3nccc(-c4ccncc4)n3)cc2)cn1 |
| 1.8 | CC1CCN(c2ccc(Nc3nccc(-c4ccco4)n3)cc2)CC1 |
| 1.4 | c1ccc(-c2ccnc(Nc3ccc(-n4ccnc4)cc3)n2)nc1 |
| 3.3 | CN(C)c1ccc(Nc2nccc(-c3ccccn3)n2)cc1 |
| 0.5 | NS(=O)(=O)c1cccc(Nc2nccc(-c3ccncc3)n2)c1 |
| 0.5 | Nc1cccc(Nc2nccc(-c3cccnc3)n2)c1 |
| 0.9 | COc1cccc(Nc2nccc(-c3cccs3)n2)c1 |
| 2 | Cc1cccc(Nc2nccc(-c3ccc(C)o3)n2)c1 |
| 19.2 | CCc1ccc(Nc2nccc(-c3cc(C)oc3C)n2)cc1 |
| 2.2 | CCOC(=O)C(=O)N(c1ccccc1)c1nccc(-c2ccncc2)n1 |
| 5.3 | CC(=O)Nc1ccc(Nc2nccc(-c3ccncc3)n2)cc1 |
| > 24 | COc1ccc(N(C)c2nccc(-c3cccnc3)n2)cc1 |
| 8.7 | CCN(CC)c1ccc(Nc2nccc(-c3ccco3)n2)cc1 |
| 1.3 | c1cncc(-c2ccnc(Nc3ccc(-n4ccnc4)cc3)n2)c1 |
| 8.3 | COc1ccc(Nc2nccc(-c3ccccn3)n2)cc1 |
| 12.4 | CCOC(=O)c1ccc(Nc2nccc(-c3cccnc3)n2)cc1 |
| 4.2 | COc1ccc(Nc2nccc(-c3ccncc3)n2)cc1 |
| > 24 | CCN(CC)c1ccc(Nc2nccc(-c3cc(C)oc3C)n2)cc1 |

| IC50 [µM] | Structure (SMILES) |
| --- | --- |
| 2.1 | CNc1ccc(Nc2nccc(-c3cccnc3)n2)cc1 |
| 0.3 | CC(=O)Nc1cccc(Nc2nccc(-c3ccccn3)n2)c1 |
| 4.3 | c1csc(-c2ccnc(Nc3ccc(-n4ccnc4)cc3)n2)c1 |
| 15.6 | COc1ccc(Nc2nccc(-c3ccsc3)n2)cc1 |
| 0.2 | COc1cccc(Nc2nccc(-c3ccccn3)n2)c1 |
| 5.9 | Cc1cc(-c2ccco2)nc(Nc2ccc(N(C)C)cc2)n1 |
| 0.6 | CC1CCN(c2ccc(Nc3nccc(-c4ccncc4)n3)cc2)CC1 |
| 1.9 | CCc1ccc(Nc2nccc(-c3cnccn3)n2)cc1 |
| 3.6 | CC(=O)Nc1cccc(Nc2nccc(-c3cccnc3)n2)c1 |
| 3 | CCOC(=O)c1cccc(Nc2nccc(-c3ccccn3)n2)c1 |
| 1.8 | CC(=O)N(C)c1ccc(Nc2nccc(-c3ccccn3)n2)cc1 |
| 0.3 | Nc1cccc(Nc2nccc(-c3ccccn3)n2)c1 |
| 1.8 | Cc1ccsc1-c1ccnc(Nc2ccc(N(C)C)cc2)n1 |
| 2.4 | CN(C)c1cccc(Nc2nccc(-c3cccs3)n2)c1 |
| 31.7 | c1ccc(Nc2nccc(-c3cccs3)n2)cc1 |
| 9.8 | COc1ccccc1Nc1nccc(-c2cccnc2)n1 |
| > 24 | Cc1cc(C)cc(Nc2nc(C)cc(-c3ccccn3)n2)c1 |
| 9.7 | CCc1cccc(Nc2nccc(-c3ccco3)n2)c1 |

| Structure (SMILES) | IC50 [µM] |
| --- | --- |
| c1ccc(-c2ccnc(Nc3cccc(-n4ccnc4)c3)n2)nc1 | 0.3 |

system: Mus musculus; experiment: Tested for in vivo activity in mouse by passive cutaneous anaphylaxis (PCA) test; type: functional; conditions: read-out: ID50 (the source's name)
Method in brief: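 Mouse passive cutaneous anaphylaxis test with oral dosing of compound. Read at times of […] after dosing. Value expressed as ID50 in mg/kg.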

| Structure (SMILES) | ED50 [mg/kg] |
| --- | --- |
| c1ccc(-c2ccnc(Nc3cccc(-n4ccnc4)c3)n2)nc1 | 50 |

organism: Homo sapiens; experiment: Tested for in vitro cell leukotriene C4 release inhibition by radioimmunoassay; type: functional, organism-based; conditions: not given
Method in brief: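 Basophils were incubated with compound and challenged. LTC4 release was measured by radioimmunoassay, with duplicate samples processed per the [3H] LTC4 RIA kit procedure. Histamine release was measured simultaneously on a second portion of the same cells. IC50 is from n = 5.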

| Structure (SMILES) | IC50 [µM] |
| --- | --- |
| c1ccc(-c2ccnc(Nc3cccc(-n4ccnc4)c3)n2)nc1 | 0.205 |

system: not listed separately; experiment: Tested for toxic concentration in mice; type: ADME, organism-based; conditions: mouse, in vivo

| Structure (SMILES) | LD50 [mg/kg] |
| --- | --- |
| c1ccc(-c2ccnc(Nc3cccc(-n4ccnc4)c3)n2)nc1 | 800 |

organism: Homo sapiens; experiment: In vitro inhibition of histamine release from human basophils; H= Compound interfered with the histamine assay; type: functional, organism-based; conditions: not given; method in brief: as §1

| Structure (SMILES) | IC50 |
| --- | --- |
| CNc1ccc(Nc2nccc(-c3ccncc3)n2)cc1.Cl.Cl | Compound interfered with the histamine assay |
